Data set [1] concerns the target Voltage-gated inwardly rectifying potassium channel KCNH2 (Homo sapiens, UniProt Q12809). In words: Inhibition of human ERG by patch clamp assay. Background: In patch-clamp work, channel activity is measured electrically.
A further data set has as its system HEK293. Briefly: Cytotoxicity against human HEK293 cells at 25 uM after 72 hrs by celltiter-glo assay. The format is cell-based. The settings on record: hek293, 72 h. On the technique in general: ATP-based viability assays read luminescence as a measure of living cells.
The nature of data set [2]: Intrinsic clearance in […] mouse liver microsomes at 2 mM. The format is ADME, Microsome. The following applies: read-out: CLH. (In general: Liver microsomes are vesicles of endoplasmic reticulum, rich in cytochrome P450 enzymes.)
The test system of data set [3] is Plasmodium falciparum. Briefly: Antimalarial activity against Plasmodium falciparum 3D7 after 72 hrs by MSF assay. The format is functional, organism-based. The settings on record: 3D7, 72 h.
The test system of data set [4] is Mus musculus. In words: Apparent volume of distribution during terminal phase in CD1 mouse at 500 mg/kg, po. The format is ADME, organism-based. Also on record: dose 500 mg/kg, route oral. The settings on record: mouse, in vivo. Summed up: (§1)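 Female CD-1 mice, 8 weeks old, were given a single oral gavage dose as a suspension in 0.5% methylcellulose in sterile water. Blood was taken from three mice per time point (5 min–24 hr) into K3EDTA and processed to plasma. After acetonitrile protein precipitation, samples were analysed by LC-MS/MS with a warfarin internal standard. Noncompartmental analysis used linear-up/log-down trapezoidal AUC and at least three non-zero concentrations after Tmax.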

Data set [5] has as its system Plasmodium berghei. Briefly: Antimalarial activity against Plasmodium berghei NK-65 infected in ICR mouse assessed as survival rate at 200 mg/kg, po administered day 3, 4 and 5 post infection. Type of data set: functional. Summed up: (§2)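 Female Swiss outbred ICR mice, 15–20 g, given 1 X 10^6 P. berghei NK-65 infected red cells from donor mice in plasma at day 0 (modified Thompson's test). Patent infection confirmed by tail blood smear on day 3. Oral single daily doses in 0.5% HEC on days 3, 4, 5. Vehicle controls. Survival recorded daily to day 30. Parasitemia from Giemsa thin films on days 3, 6, 13, 20, 27, counting ≥1000 cells.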

Data set [6] deals with T1, CYP2D6 (Homo sapiens, UniProt P10635). Briefly: Inhibition of CYP2D6 in human liver microsomes at 1 uM after 20 mins by LC-MS/MS analysis relative to control; values are per cent of control.
The subject of another data set is Raji. Briefly: Cytotoxicity against human Raji cells at 25 uM after 72 hrs by celltiter-glo assay. Type of data set: cell-based.
Data set [7] has as its target T1, CYP2D6. In words: Inhibition of CYP2D6 in human liver microsomes at 10 uM after 20 mins by LC-MS/MS analysis relative to control; values are per cent of control.
A short description of data set [8]: Apparent volume of distribution during terminal phase in CD1 mouse at 20 mg/kg, po. The settings on record: CD1, mouse, in vivo, read-out: Vz/F. The format is ADME, organism-based. Also on record: dose 20 mg/kg, route oral. Summed up: as §1
Data set [9] has as its system Plasmodium berghei. In words: Antimalarial activity against Plasmodium berghei NK-65 infected in ICR mouse assessed as survival rate at 100 mg/kg, po administered day 3, 4 and 5 post infection. Type of data set: functional. Summed up: as §2
The test system of data set [10] is Mus musculus. Briefly: Tmax in CD1 mouse at 200 mg/kg, po. The format is ADME, organism-based. Also on record: dose 200 mg/kg, route oral. The following applies: in vivo. Summed up: as §1
A short description of data set [11]: Apparent volume of distribution during terminal phase in CD1 mouse at 200 mg/kg, po. Type of data set: ADME, organism-based. Also on record: dose 200 mg/kg, route oral. The settings on record: in vivo, read-out: Vz/F. In a few lines: as §1
Data set [12] deals with Mus musculus. Briefly: Tmax in CD1 mouse at 500 mg/kg, po. The settings on record: in vivo. Type of data set: ADME, organism-based. Also on record: dose 500 mg/kg, route oral. Summed up: as §1
Data set [13] concerns Mus musculus. In words: AUC (0 to infinity) in CD1 mouse at 200 mg/kg, po. Also on record: time infinity, dose 200 mg/kg, route oral. The format is ADME, organism-based, Plasma. The settings on record: in vivo. In a few lines:
as §1

For data set [14], the system named is Plasmodium berghei. In words: Antimalarial activity against Plasmodium berghei NK-65 infected in ICR mouse assessed as parasitemia level at 200 mg/kg, po administered day 3, 4 and 5 post infection measured up to day 30 by Geimsa staining. Type of data set: functional. Summed up:
as §2

Data set [15] deals with Plasmodium falciparum. Briefly: Antimalarial activity against Plasmodium falciparum K1 after 72 hrs by MSF assay. Type of data set: functional, organism-based. The following applies: K1, 72 h.
Another data set concerns HepG2. Briefly: Cytotoxicity against human HepG2 cells at 25 uM after 72 hrs by celltiter-glo assay. The format is cell-based. The following applies: hepg2, 72 h.
Data set [16] concerns Mus musculus. In words: AUC (0 to infinity) in CD1 mouse at 20 mg/kg, po. Type of data set: ADME, organism-based, Plasma. Also on record: time infinity, dose 20 mg/kg, route oral. The settings on record: in vivo. Summed up:
as §1

Data set [17] has as its system Plasmodium berghei. Briefly: Antimalarial activity against Plasmodium berghei NK-65 infected in ICR mouse assessed as parasitemia level at 100 mg/kg, po administered day 3, 4 and 5 post infection measured up to day 30 by Geimsa staining. Type of data set: functional. Summed up:
as §2

In data set [18] the test system is Mus musculus. In words: Cmax in CD1 mouse at 200 mg/kg, po. The settings on record: in vivo. The format is ADME, organism-based. Also on record: dose 200 mg/kg, route oral. Summed up: as §1
Another data set concerns BJ. Briefly: Cytotoxicity against human BJ cells at 25 uM after 72 hrs by celltiter-glo assay. Type of data set: cell-based.
The nature of data set [19]: Solubility of the compound in PBS at 10 mM after 18 hrs by UV spectroscopic analysis. Type of data set: physicochemical.
Data set [20] can be described thus: Permeability of the compound at 10 uM at pH 7.4 by PAMPA. Type of data set: ADME. The following applies: pH 7.4, 10 µM. In a few lines: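 PAMPA: diluted compound in system solution buffer at pH 7.4 was placed in the donor well over a GIT-lipid-painted membrane, with acceptor solution buffer in the acceptor well. The sandwich was stirred for 30 min with the aqueous boundary layer set to 40 μm. Triplicate.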

For data set [21], the system named is Mus musculus. Briefly: Cmax in CD1 mouse at 20 mg/kg, po. Also on record: dose 20 mg/kg, route oral. The following applies: in vivo. Type of data set: ADME, organism-based. Summed up: as §1
In data set [22] the test system is Mus musculus. Briefly: Cmax in CD1 mouse at 500 mg/kg, po. The format is ADME, organism-based. Also on record: dose 500 mg/kg, route oral. The settings on record: in vivo. Summed up:
as §1

A further data set deals with hERG. Briefly: Therapeutic index, ratio of IC50 for human ERG to EC50 for Plasmodium falciparum K1. The settings on record: read-out: Ratio IC50/EC50.
The subject of data set [23] is Mus musculus. Briefly: AUC (0 to infinity) in CD1 mouse at 500 mg/kg, po. The following applies: in vivo. Also on record: time infinity, dose 500 mg/kg, route oral. Type of data set: ADME, organism-based, Plasma. In a few lines:
as §1

In data set [24] the test system is Mus musculus. Briefly: Tmax in CD1 mouse at 20 mg/kg, po. The following applies: in vivo. The format is ADME, organism-based. Also on record: dose 20 mg/kg, route oral. Summed up:
as §1

Data set [25] concerns Plasmodium berghei. In words: Antimalarial activity against Plasmodium berghei NK-65 infected in ICR mouse assessed as survival rate at 50 mg/kg, po administered day 3, 4 and 5 post infection. The format is functional. Summed up: as §2

The results in this text go back to ChEMBL document CHEMBL2157870 (J Med Chem, 2012).

Structures are written as SMILES. ≈ marks a conversion by molar mass, not a printed value.

T1 sequence (P10635 whole entry): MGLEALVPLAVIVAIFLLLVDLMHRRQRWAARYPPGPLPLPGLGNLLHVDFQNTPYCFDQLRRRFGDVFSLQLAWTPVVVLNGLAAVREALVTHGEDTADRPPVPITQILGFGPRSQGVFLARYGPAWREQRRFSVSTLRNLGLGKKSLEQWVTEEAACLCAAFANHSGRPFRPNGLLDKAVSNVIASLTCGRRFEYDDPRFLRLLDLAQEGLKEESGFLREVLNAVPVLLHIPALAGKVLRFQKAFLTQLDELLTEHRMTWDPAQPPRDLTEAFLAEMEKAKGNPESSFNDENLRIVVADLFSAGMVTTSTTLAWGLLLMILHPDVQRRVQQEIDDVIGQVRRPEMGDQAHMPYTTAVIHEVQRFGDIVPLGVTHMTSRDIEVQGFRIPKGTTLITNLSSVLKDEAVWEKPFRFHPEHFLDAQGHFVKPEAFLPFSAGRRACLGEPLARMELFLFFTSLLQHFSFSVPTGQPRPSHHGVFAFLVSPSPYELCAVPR
Sequence of Voltage-gated inwardly rectifying potassium channel KCNH2 (Q12809 whole entry): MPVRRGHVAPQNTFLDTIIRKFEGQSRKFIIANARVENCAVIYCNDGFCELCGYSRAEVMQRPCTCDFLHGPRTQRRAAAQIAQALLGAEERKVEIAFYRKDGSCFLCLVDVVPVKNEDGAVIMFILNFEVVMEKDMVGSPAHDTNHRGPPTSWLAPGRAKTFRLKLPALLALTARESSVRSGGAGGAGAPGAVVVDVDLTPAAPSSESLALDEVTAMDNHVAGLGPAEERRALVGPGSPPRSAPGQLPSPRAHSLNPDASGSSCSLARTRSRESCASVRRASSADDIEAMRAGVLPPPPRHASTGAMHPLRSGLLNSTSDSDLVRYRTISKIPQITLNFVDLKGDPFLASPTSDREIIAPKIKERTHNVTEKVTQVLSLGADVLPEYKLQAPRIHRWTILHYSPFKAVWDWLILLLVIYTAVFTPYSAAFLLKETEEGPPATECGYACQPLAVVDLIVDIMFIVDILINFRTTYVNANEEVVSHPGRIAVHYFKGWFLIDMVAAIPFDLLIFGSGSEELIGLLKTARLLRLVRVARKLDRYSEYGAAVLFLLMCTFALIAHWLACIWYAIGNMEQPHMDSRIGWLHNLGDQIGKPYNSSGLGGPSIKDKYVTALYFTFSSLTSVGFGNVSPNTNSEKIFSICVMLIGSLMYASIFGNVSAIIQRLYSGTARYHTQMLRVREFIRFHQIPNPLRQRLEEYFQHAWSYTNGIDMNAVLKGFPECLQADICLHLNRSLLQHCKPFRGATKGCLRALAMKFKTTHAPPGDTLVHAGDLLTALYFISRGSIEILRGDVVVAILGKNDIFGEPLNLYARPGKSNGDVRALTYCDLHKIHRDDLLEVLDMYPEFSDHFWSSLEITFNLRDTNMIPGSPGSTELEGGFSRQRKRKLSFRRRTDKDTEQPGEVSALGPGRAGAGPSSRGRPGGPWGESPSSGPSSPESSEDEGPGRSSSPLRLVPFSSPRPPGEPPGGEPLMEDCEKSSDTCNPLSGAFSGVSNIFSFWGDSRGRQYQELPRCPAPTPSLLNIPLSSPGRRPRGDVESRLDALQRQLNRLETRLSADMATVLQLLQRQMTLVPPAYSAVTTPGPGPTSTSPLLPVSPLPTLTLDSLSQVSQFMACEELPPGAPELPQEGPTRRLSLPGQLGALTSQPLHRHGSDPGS

In general, IC50 refers to the midpoint of a concentration-inhibition curve. For orientation: EC90 means the point of the concentration-response curve where the effect stands at 90%. One may read the Tmax as the time at which the peak concentration occurs. Broadly, the AUC is the area under the concentration-time curve, a measure of exposure. A higher AUC goes with more exposure. One may read the Cmax as the peak of the concentration-time curve. What is called solubility is how much of the substance goes into solution per volume. Low readings indicate a poorly soluble substance, high ones a readily soluble substance. `O=C(CCc1ccccc1)c1ccccc1OCC(O)CN1CCN(C(c2ccccc2)c2ccccc2)CC1` (stereo unspecified) returned an IC50 in data set [1] of 2600 nM. For the same compound, the Activity entry in the data set on HEK293 is “Non-toxic”; in the data set on Raji it was “Non-toxic”; in the data set on Plasmodium berghei [14], 55.3%; with HepG2 it was “Non-toxic”; with Plasmodium berghei [17], 53.6%; in the data set on BJ, “Non-toxic”. Besides, the CLint scaled in [2] stood at 70 mL/min/kg. Also, the EC90 was determined as 90 nM in the data set with Plasmodium falciparum [3] and 100 nM in the data set on Plasmodium falciparum [15]. Besides, the Vz/F in the data set with Mus musculus [4] was 2020 L/kg. Moreover, the MST in the data set on Plasmodium berghei [5] and in the data set with Plasmodium berghei [9] was 7 days throughout. The compound also gave a % activity remaining at 20 min, 1 µM at CYP2D6 [6] of 76%. Also, the % activity remaining at 20 min, 10 µM at CYP2D6 [7] was 59%. For the same compound, the Vd/F in data set [8] was found to be 318 L/kg; in data set [11] it was 603 L/kg. The figures for the Tmax in the data set with Mus musculus [10], in the data set with Mus musculus [12] and in the data set on Mus musculus [24] were 0.5 h, 1 h and 1 h, respectively. For the same compound, the AUC in the data set on Mus musculus [13] turned out to be 3.1 µM·h; with Mus musculus [16], 0.249 µM·h; in the data set on Mus musculus [23], 3.37 µM·h. Further, the Cmax in the data set with Mus musculus [18] is 667 nM; with Mus musculus [21], 73.7 nM; in the data set with Mus musculus [22], 598 nM. The same compound showed a solubility at 18 h, 10000 µM in data set [19] of 0.1 µM (≈ 0.0535 µg/mL). Also, the permeability in [20] turned out to be 2.3 ×10⁻⁶ cm/s. The selectivity ratio in the data set with hERG is 26.

Turning to `CCN(CC)CCCC(C)Nc1ccnc2cc(Cl)ccc12` (stereo unspecified) [CHLOROQUINE], the figures for the MST with Plasmodium berghei [9] and in the data set with Plasmodium berghei [25] were 22 days and 17 days, respectively.
